Test results as given in ChEMBL document CHEMBL1152956, “Synthesis and cytotoxic activity of 5,6-heteroaromatically annulated pyridine-2,4-diamines” (Bioorg Med Chem, 2009).

Assays:
RT-4 [1] = assay: Cytotoxicity against human RT4 cells after 96 hrs by crystal violet staining; format: functional, cell-based; conditions: RT-4, 96 h
How it was run: (§1)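 Compounds were held as 20 mM DMSO stocks at -20 °C and serially diluted in DMSO to working solutions of 20, 10, 5.0, 2.50, 1.25 and […]. Five of these were diluted 1000-fold into medium, with DMSO-only controls. Dividing cells had 96 h continuous exposure, then glutaraldehyde fixation and crystal violet staining. Dye was redissolved in 70% ethanol and read at OD 570 nm. IC50 came from linear regression of log dose–response curves.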

A-427 [2] = assay: Cytotoxicity against human A427 cells after 96 hrs by crystal violet staining; format: functional, cell-based; conditions: A-427, 96 h; how it was run: as §1
5637 [3] = assay: Growth inhibition of human 5637 cells at 20 uM after 96 hrs by crystal violet staining; format: functional; conditions: Homo sapiens, 5637, 96 h; read-out: GI
How it was run: (§2)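 This was a single-concentration screen. Actively dividing cells had 96 h continuous exposure to compound diluted 1000-fold from a DMSO solution into medium. Cells were fixed with glutaraldehyde and stained with crystal violet. Bound dye was redissolved in 70% ethanol and read at OD 570 nm. Growth inhibition was expressed against untreated controls.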

RT-4 [4] = assay: Growth inhibition of human RT4 cells at 20 uM after 96 hrs by crystal violet staining; format: functional; conditions: RT-4, 96 h, read-out: GI; how it was run: as §2
DAN-G [5] = assay: Growth inhibition of human DAN-G cells at 20 uM after 96 hrs by crystal violet staining; format: functional; conditions: read-out: GI; how it was run: as §2
MCF7 [6] = assay: Cytotoxicity against human MCF7 cells after 96 hrs by crystal violet staining; format: functional, cell-based; conditions: MCF7, 96 h; how it was run: as §1
MCF7 [7] = assay: Growth inhibition of human MCF7 cells at 20 uM after 96 hrs by crystal violet staining; format: functional; conditions: MCF7, 96 h, read-out: GI; how it was run: as §2
[8] = Growth inhibition of human LCLC-103H cells at 20 uM after 96 hrs by crystal violet staining; format: functional; conditions: read-out: GI; how it was run: as §2
5637 [9] = assay: Cytotoxicity against human 5637 cells after 96 hrs by crystal violet staining; format: functional, cell-based; conditions: Homo sapiens, 5637, 96 h; how it was run: as §1
[10] = Cytotoxicity against human LCLC-103H cells after 96 hrs by crystal violet staining; format: functional, cell-based; how it was run: as §1
A-427 [11] = assay: Growth inhibition of human A427 cells at 20 uM after 96 hrs by crystal violet staining; format: functional; conditions: A-427, 96 h, read-out: GI; how it was run: as §2
DAN-G [12] = assay: Cytotoxicity against human DAN-G cells after 96 hrs by crystal violet staining; format: functional, cell-based; how it was run: as §1

| Compound | IC50 (RT-4 [1]) | IC50 (A-427 [2]) | inhibition of growth at 20 µM 5637 [3] | inhibition of growth at 20 µM (RT-4 [4]) | inhibition of growth at 20 µM (DAN-G [5]) | IC50 (MCF7 [6]) | inhibition of growth at 20 µM (MCF7 [7]) | inhibition of growth at 20 µM [8] | IC50 5637 [9] | IC50 [10] | inhibition of growth at 20 µM (A-427 [11]) | IC50 (DAN-G [12]) |
| --- | --- | --- | --- | --- | --- | --- | --- | --- | --- | --- | --- | --- |
| CN(C)c1cc(N)c2c3c(sc2n1)CCCC3 | > 20 µM | > 20 µM | < 50% | < 50% | < 50% | > 20 µM | < 50% | < 50% | > 20 µM | > 20 µM | < 50% | > 20 µM |
| Cc1c(C)n(Cc2ccccc2)c2nc(N(C)C)cc(N)c12 | 19.6 µM | 12.5 µM | – | – | < 50% | 13.1 µM | – | < 50% | 11.8 µM | > 20 µM | – | > 20 µM |
| C=CCn1c(-c2ccccc2)c(-c2ccccc2)c2c(N)cc(N(C)C)nc21 | 12.1 µM | 3.93 µM | – | – | < 50% | 9.04 µM | – | < 50% | 16.9 µM | > 20 µM | – | > 20 µM |
| Cc1c(-c2ccccc2)sc2nc(N(C)C)cc(N)c12 | 6.19 µM | 15.3 µM | – | – | – | 13.6 µM | – | < 50% | 17.7 µM | > 20 µM | – | 16.4 µM |
| Nc1cc(N2CCCC2)nc2sc(-c3ccccc3)c(-c3ccccc3)c12 | > 20 µM | 8.76 µM | – | < 50% | – | 13.7 µM | – | – | 8.18 µM | 9.79 µM | – | 8.17 µM |
| Cc1oc2nc(N3CCCC3)cc(N)c2c1C | > 20 µM | > 20 µM | < 50% | < 50% | < 50% | > 20 µM | < 50% | < 50% | > 20 µM | > 20 µM | < 50% | > 20 µM |
| Cc1cc2c(N)cc(N(C)C)nc2nc1-c1ccccc1 | 5 µM | 11.8 µM | – | – | – | 11.7 µM | – | < 50% | 8.82 µM | > 20 µM | – | 18.1 µM |
| CN(C)c1cc(N)c2c3ccccc3n(C)c2n1 | > 20 µM | > 20 µM | < 50% | < 50% | < 50% | > 20 µM | < 50% | < 50% | > 20 µM | > 20 µM | < 50% | > 20 µM |
| COc1ccc(Cn2c3nc(N(C)C)cc(N)c3c3ccc4ccccc4c32)cc1 | > 20 µM | > 20 µM | < 50% | < 50% | < 50% | > 20 µM | < 50% | < 50% | > 20 µM | > 20 µM | < 50% | > 20 µM |
| CN(C)c1cc(N)c2c(-c3ccccc3)c(-c3ccccc3)sc2n1 | > 20 µM | 11.2 µM | – | < 50% | – | 16.2 µM | – | – | 10.1 µM | 10.6 µM | – | 15.2 µM |
| Cc1nc2nc(N(C)C)cc(N)c2cc1-c1ccccc1 | > 20 µM | – | < 50% | < 50% | < 50% | > 20 µM | < 50% | < 50% | > 20 µM | > 20 µM | – | > 20 µM |
| Cc1oc2nc(N(C)C)cc(N)c2c1C | > 20 µM | > 20 µM | < 50% | < 50% | < 50% | > 20 µM | < 50% | < 50% | > 20 µM | > 20 µM | < 50% | > 20 µM |
| CN(C)c1cc(N)c2c(n1)[nH]c1c3ccccc3ccc12 | 6.56 µM | 6.58 µM | – | – | – | 7.52 µM | – | – | 7.9 µM | 9.67 µM | – | 9.84 µM |
| CN(C)c1cc(N)c2c(n1)[nH]c1ccccc12 | > 20 µM | > 20 µM | < 50% | < 50% | < 50% | > 20 µM | < 50% | < 50% | > 20 µM | > 20 µM | < 50% | > 20 µM |
| Nc1cc(N2CCCC2)nc2nc(-c3ccccc3)c(-c3ccccc3)cc12 | 12 µM | 4.33 µM | – | – | – | 4.08 µM | – | – | 2.75 µM | 12.5 µM | – | 6.34 µM |
| Nc1cc(N2CCCC2)nc2oc(-c3ccccc3)c(-c3ccccc3)c12 | 17.7 µM | 13.8 µM | – | – | < 50% | 14.7 µM | – | < 50% | 18.4 µM | > 20 µM | – | > 20 µM |
| CN(C)c1cc(N)c2c3ccc4ccccc4c3n(C)c2n1 | 12.9 µM | 14.3 µM | < 50% | – | < 50% | 21.3 µM | – | < 50% | > 20 µM | > 20 µM | – | > 20 µM |
| CN(C)c1cc(N)c2c(-c3ccccc3)c(-c3ccccc3)n(Cc3ccccc3)c2n1 | > 20 µM | – | < 50% | < 50% | < 50% | > 20 µM | < 50% | < 50% | > 20 µM | > 20 µM | – | > 20 µM |
| COc1ccc(Cn2c3ccccc3c3c(N)cc(N(C)C)nc32)cc1 | – | > 20 µM | < 50% | – | < 50% | > 20 µM | < 50% | < 50% | > 20 µM | > 20 µM | < 50% | > 20 µM |
| CN(C)c1cc(N)c2c3c(n(Cc4ccccc4)c2n1)CCCC3 | – | – | – | – | < 50% | – | – | < 50% | – | > 20 µM | – | > 20 µM |
| CCOC(OCC)n1c2ccccc2c2c(N)cc(N(C)C)nc21 | > 20 µM | > 20 µM | < 50% | < 50% | < 50% | > 20 µM | < 50% | < 50% | > 20 µM | > 20 µM | < 50% | > 20 µM |
| CN(C)c1cc(N)c2ccc3ccccc3c2n1 | 7.82 µM | 8.22 µM | – | – | – | 6.2 µM | – | – | 10 µM | 8.93 µM | – | 10.2 µM |
| CN(C)c1cc(N)c2c(-c3ccccc3)c(-c3ccccc3)oc2n1 | > 20 µM | 14.6 µM | – | < 50% | < 50% | 18.8 µM | – | < 50% | 14.9 µM | > 20 µM | – | > 20 µM |
| CN(C)c1cc(N)c2cc(-c3ccccc3)c(-c3ccccc3)nc2n1 | 14.4 µM | 7.93 µM | – | – | – | 7.79 µM | – | – | 8.03 µM | 13.7 µM | – | 11.6 µM |
| Cc1c2ccncc2c(C)c2c1[nH]c1ccccc12 [ELLIPTECINE] | 1.21 µM | 0.89 µM | – | – | – | 0.43 µM | – | – | 0.89 µM | 0.8 µM | – | – |
